Bioassay records: PubChem BioAssay, several laboratories
The list is not random: actives were taken first. Their share in the collection is about 1.8%.
EphB4 ephrin blk = EphB4-ephrin-B2 interaction antagonists, primary screen, biochemical, TNYL-RAW peptide probe, fluorescence polarization | Ephrin type-B receptor 4 (Homo sapiens), P54760 | EphB4 LBD / TNYL-RAW-Alexa532 peptide | inhibition, % at 7 µM | 0.15% of 97,000 active | AID 720, 2007;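 active = inhibition above the screen-wide mean inhibition plus 3 SD, cut at about 15% in these data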
PTPN22 inh 2 = PTPN22 phosphatase inhibitors, primary screen, biochemical, DiFMUP fluorescence, 2 µM; Tyrosine-protein phosphatase non-receptor type 22 (Homo sapiens), Q9Y2R2; recombinant LYP catalytic domain; inhibition, % at 2 µM; 0.21% of 96,000 active;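 active = inhibition at 2 µM at or above a set limit, the screen mean plus 3 SD, cut at about 24% in these data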
PLK1 PBD inh = Plk1 polo box domain binding inhibitors, primary screen, biochemical, fluorescence polarization | Serine/threonine-protein kinase PLK1 (Homo sapiens), P53350 | Plk1 PBD phosphopeptide binding | inhibition, %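 (tested at about 20 µM)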 | 0.13% of 97,000 active; in the data active = inhibition above about 34%, passing the limit was not always enough
Target sequence (P53350 whole entry, looked up, the tested form may be a part): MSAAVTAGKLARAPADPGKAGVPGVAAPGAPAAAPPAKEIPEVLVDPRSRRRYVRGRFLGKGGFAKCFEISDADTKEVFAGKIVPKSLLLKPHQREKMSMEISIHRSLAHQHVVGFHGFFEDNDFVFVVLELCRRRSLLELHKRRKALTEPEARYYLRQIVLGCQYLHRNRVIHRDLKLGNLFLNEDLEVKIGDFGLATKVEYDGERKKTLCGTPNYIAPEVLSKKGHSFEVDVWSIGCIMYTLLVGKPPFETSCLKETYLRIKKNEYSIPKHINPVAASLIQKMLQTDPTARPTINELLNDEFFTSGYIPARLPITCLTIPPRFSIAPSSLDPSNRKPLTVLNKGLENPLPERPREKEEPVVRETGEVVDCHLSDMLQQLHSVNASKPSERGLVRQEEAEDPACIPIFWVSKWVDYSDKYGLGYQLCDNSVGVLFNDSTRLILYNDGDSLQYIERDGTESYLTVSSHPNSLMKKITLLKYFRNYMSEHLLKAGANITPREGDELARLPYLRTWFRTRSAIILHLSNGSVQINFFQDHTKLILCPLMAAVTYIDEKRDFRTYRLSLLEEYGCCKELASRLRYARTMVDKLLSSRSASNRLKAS
PLK1 kinase inh = human PLK1 kinase inhibitors, primary screen, biochemical, TR-FRET | Serine/threonine-protein kinase PLK1 (Homo sapiens), P53350 | recombinant PLK1 kinase, TR-FRET peptide phosphorylation | inhibition, % at 10 µM | 0.53% of 97,000 active | AID 619, 2007;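 active = inhibition of 50% or more in the single-concentration screen; inactive = inhibition below 50%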
HIV Rev-RRE inh = HIV-1 Rev-RRE binding inhibitors, primary screen, biochemical, FRET, protein-RNA interaction; P05866; Rev peptide-RRE RNA binding; inhibition, % at 8 µM; 0.79% of 97,000 active; AID 704, 2007;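 active = inhibition above the screen-wide mean plus 3 SD, cut at about 35% in these data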
Target sequence (P05866 whole entry, looked up): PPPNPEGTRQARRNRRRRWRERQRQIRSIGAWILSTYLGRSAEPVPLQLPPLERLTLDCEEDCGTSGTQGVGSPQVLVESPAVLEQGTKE
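Assay system: Labelled RRE RNA duplex and labelled Rev peptide | Times: 5 min preincubation and 15 min binding, 25 °C | Detection: FRET, ex 480 nm, em 540 and 671 nm | Evaluation: % inhibition of FRET ratio versus controls | Benchmarks: DMSO wells as 0% and neomycin B wells as 100% inhibition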
LYP act = LYP phosphatase activators, primary screen, biochemical, DiFMUP fluorescence, 2 µM; recombinant LYP; 0 = plate median, 100 = signal doubled; activation, % at 2 µM; 0.11% of 96,000 active; AID 697, 2007;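 active = activation at 2 µM above a set limit, the mean plus 5 SD, cut at about 37% in these data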
Large screens that a line does not name were inactive; [ ] = another dose, or the depositor's remark.

COc1cccc(Nc2ncccc2C(=O)NCc2ccccc2)c1	HIV Rev-RRE inh 52
COCCn1c(Cc2ccccc2)nnc1SCc1nc2ccccc2c(=O)[nH]1	PTPN22 inh 2 28
COc1ccc(OCC(=O)Nc2ccc(S(=O)(=O)N3CCOCC3)cc2)cc1	none
COc1ccc(-n2c(Cc3cccn3C)nnc2SCC(=O)Nc2cccc(NC(C)=O)c2)cc1	none
O=C(Nc1ccc2c(c1)OCO2)C1CCN(Cc2cnn(-c3ccccc3)c2-n2cccc2)CC1	none
O=C(N/N=C/C=C/c1ccccc1)c1cc2c(ccc3ccccc32)o1	PTPN22 inh 2 32
CCN1CC=C2C(C#N)=C(N)C(C#N)(C#N)[C@H](c3cccc(OC)c3OC)[C@H]2C1	HIV Rev-RRE inh 65
CC(C)CC(=O)NC(=S)NCCc1ccccc1	EphB4 ephrin blk 16
O=S(=O)(/C=C/c1ccccc1)Oc1ccccc1	none
CC1Cc2ccccc2N1C(=O)C1CCCN(S(=O)(=O)c2cccc3cccnc23)C1 (stereo not drawn)	PLK1 kinase inh 55 (no result: PTPN22 inh 2, LYP act)
C=CCn1c(Cc2csc(N)n2)nnc1SCC(=O)Nc1ccccc1C(F)(F)F	none
CCOc1ccc(OCC)c(NC(=O)CN(c2ccc(C)cc2)S(=O)(=O)c2c(C)noc2C)c1	none
O=C1NC(c2ccco2)Nc2sc3c(c21)CCN(Cc1ccccc1)C3 (stereo not drawn)	HIV Rev-RRE inh 70
CC1=NOC(=O)/C1=C\c1ccc(-c2cccc(Cl)c2)o1	none
COc1ccc(Nc2ncccc2C(=O)NCc2ccccc2)cc1	none
Cc1nc(SCC(=O)NCCc2ccc(Cl)cc2)nc(C)c1C	none
CCn1c(SCC(=O)N2CCCCC2C)nnc1-c1ccc(S(=O)(=O)N2CCN(C)CC2)cc1 (stereo not drawn)	none
CCCn1nc(-c2ccccc2)c2nc3ccccc3nc21	HIV Rev-RRE inh 94[fluorescence artefact?]
CC1=Nc2ccccc2/C1=C/c1sc(=N)n(-c2nccs2)c1O	HIV Rev-RRE inh 62
CSC1=C(C#N)C(c2ccc(C(C)C)cc2)CC(=O)N1 (stereo not drawn)	PLK1 kinase inh 66 (no result: PTPN22 inh 2, LYP act)
CCOC(=O)c1c(C)[nH]c(C)c1C(=O)COC(=O)c1ccc(Cl)c(S(=O)(=O)NCc2ccccc2)c1	none
CCOc1ccc(OCC)c(-c2c(=O)n(OCc3ccccc3Br)c3ccccc3[n+]2[O-])c1	none
CSc1ccccc1C(=O)Nc1cccc(C(C)O)c1 (stereo not drawn)	none
Cc1ccc(N2C(=O)C3C(C2=O)C(C(=O)c2ccc(Cl)cc2)N2CCCC32)cc1 (stereo not drawn)	HIV Rev-RRE inh 62
CCOC(=O)CCSc1nc(C(C)(C)C)cc(C(F)(F)F)c1C#N	none
CN(C(=O)N1CCN(c2ccccn2)CC1)c1ccccc1	EphB4 ephrin blk 15
CCn1c2ccc(Cl)cc2c2nc3ccccc3nc21	none
N#Cc1c(N)sc2c1CCN(CCc1ccccc1)C2	HIV Rev-RRE inh 65
CCCN(CC1CC1)C(=O)CSc1nnc(-c2cc(-c3cccs3)nc3ccccc23)o1	none
Nc1c(C(=O)Nc2ccccc2)sc2nc(-c3ccco3)ccc12	HIV Rev-RRE inh 36
Cc1ccc(-c2csc(NC(=O)c3cccc(N4C(=O)CCC4=O)c3)n2)o1	PLK1 kinase inh 67 (no result: PTPN22 inh 2, LYP act)
CN1C=CC2=C(C#N)C(N)C(C#N)(C#N)[C@H](c3ccccc3)[C@H]2C1 (stereo partly drawn)	HIV Rev-RRE inh 60
CC1CCCN(Cc2cccc(Oc3ccccc3)c2)C1 (stereo not drawn)	none
C=CCn1cc(/C=N\NC(=O)c2cc3c(ccc4ccccc43)o2)c2ccccc21	none
C=CCNC(=S)NNC(=O)c1cccn(Cc2ccc(Cl)c(Cl)c2)c1=O	PTPN22 inh 2 28
Cc1c(C(=O)N2CCCc3ccccc32)oc2ccc(S(=O)(=O)N3CCOCC3)cc12	none
COc1ccc(N/N=C(/Oc2ccc([N+](=O)[O-])cc2)C(C)=O)cc1	none
CCOc1ccccc1NC(=O)CN(c1ccc(C)cc1)S(=O)(=O)c1c(C)noc1C	PTPN22 inh 2 27
Cc1cccc(-c2nc(CS(=O)CC(=O)N3CCc4ccccc4C3)c(C)o2)c1 (stereo not drawn)	none
COCCCNc1c2c3c(cccc3[nH]c1=O)C(=O)c1ccccc1-2	EphB4 ephrin blk 48[fluorescence artefact?], HIV Rev-RRE inh 141[fluorescence artefact?]
Nc1nc(OCC(F)(F)F)cc(Oc2ccccc2F)n1	none
COc1ccc(Br)cc1C(=O)Nc1cc(C)cc(C)c1	none
Nc1c(C(=O)Nc2nc3ccccc3s2)sc2nc(-c3cccs3)ccc12	PTPN22 inh 2 35, HIV Rev-RRE inh 133[fluorescence artefact?]
OCCNc1nc(SCc2ccccc2)nc2sc3c(c12)CCC3	none
Nc1nc(N2CCOCC2)cc(=O)[nH]1	none
Cc1ccnc(N/C=C(\C#N)c2nc(-c3cccc(Br)c3)cs2)c1	HIV Rev-RRE inh 136[fluorescence artefact?]
N#CC(c1ccccc1)(c1ncc(C(F)(F)F)cc1Cl)N1CCOCC1 (stereo not drawn)	none
CN1CCc2c(sc3c2C(=O)NC(c2cn(Cc4ccccc4)c4ccccc24)N3)C1 (stereo not drawn)	HIV Rev-RRE inh 79
Cn1c(-c2c(N)n(CCc3ccccc3)c3nc4ccccc4nc23)nc2ccccc21	HIV Rev-RRE inh 44
CCn1c(O)c(/C=C2\C=Nc3ccccc32)sc1=Nc1ccc(C)cc1	none
CSc1nnnn1-c1ccc(C(=O)O)cc1	none
CCOc1ccc(C2C(C(=O)c3ccco3)=C(O)C(=O)N2CCN(C)C)cc1 (stereo not drawn)	none
O=C1/C(=C/c2ccccc2)Nc2ccccc21	HIV Rev-RRE inh 129[fluorescence artefact?]
N#C/C(C(=O)c1ccccc1)=C1/SC=C(N)N1c1ccccc1	HIV Rev-RRE inh 118[fluorescence artefact?]
COc1ccc(C2N=C(N)N=C(N)N2c2ccccc2OC)cc1OC (stereo not drawn)	none
CN1/C(=C\C=Nc2ccc3ccccc3c2)C(C)(C)c2ccccc21	HIV Rev-RRE inh 63
O=C(CCCOc1ccc(Cl)cc1Cl)Nc1ccncc1	PLK1 kinase inh 54
CC(O)c1cccc(NC(=O)CCC(=O)O)c1 (stereo not drawn)	EphB4 ephrin blk 19
CNC(=S)NNC(=O)c1cccn(Cc2ccc(Cl)c(Cl)c2)c1=O	PTPN22 inh 2 69
Cc1cccc(-n2c(SCC(=O)N3CCCC3)nc3n[nH]c(C)c3c2=N)c1	none
Cc1nc2ccc(NS(=O)(=O)c3ccc4c(c3)OCCO4)cc2s1	none
